Results taken from ChEMBL document CHEMBL2417485, “Quinazoline-based multi-tyrosine kinase inhibitors: synthesis, modeling, antitumor and antiangiogenic properties” (Eur J Med Chem, 2013).
Active and inactive are the calls of the source. No cut-off for these calls is given here.

How the values were obtained:
NIH3T3 = assay: Antiproliferative activity against mouse NIH/3T3 cells after 72 hrs by MTT assay; type: cell-based; details: NIH3T3, 72 h
A-431 = assay: Antiproliferative activity against human A431 cells after 72 hrs by MTT assay; type: functional, cell-based; details: A-431, 72 h
[1] = Antiproliferative activity against human MCF7/beta cells after 72 hrs by MTT assay; type: functional, cell-based; details: MCF7, 72 h
[2] = target: Vascular endothelial growth factor receptor 2 (Homo sapiens) (UniProt P35968); assay: Inhibition of VEGFR2 (unknown origin) at 1 uM
Procedure, shortened: (§1)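 Recombinant FGFR-1 or VEGFR-2 (final 200 ng/mL) in MOPS pH 7.2 buffer with MgCl2, EGTA, EDTA, DTT and BSA. Compound range was 1–0.01 µM. Reactions used myelin basic protein (0.2 mg/ml), 0.05 mM ATP and 0.25 μCi [γ-32P]ATP, 30 °C for 20 min.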

[3] = target: T1, Platelet-derived growth factor receptor beta (Homo sapiens, UniProt P09619); assay: Inhibition of PDGFRbeta (unknown origin)
[4] = target: Proto-oncogene tyrosine-protein kinase Src (Homo sapiens, UniProt P12931); assay: Inhibition of Src (unknown origin)
HUVEC [5] = assay: Antiproliferative activity against HUVEC assessed as reduction in cell viability at 10 uM after 24 hrs by MTT assay; type: cell-based; details: human
Procedure, shortened: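 Primary HUVECs (passage ≤5) were seeded at 1×10^4 cell/cm² and grown for 24 h. They were exposed to compound at 10 μM for 24 h (20 h, then MTT 0.50 mg/ml for 4 h). Absorbance was read at 570 nm. Results are the percent change from untreated cultures; mean ± SD of ≥3 experiments.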

HUVEC [6] = assay: Antiangiogenic activity in HUVEC assessed as reduction in cell migration at 1 uM after 4 hrs by matrigel assay; type: functional, cell-based; details: Homo sapiens, in the assay text read “by modified Boyden chamber assay” for “by matrigel assay”
Procedure, shortened: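 Modified Boyden chamber. HUVECs (3×10^4 cell/cm²) were placed on 5.0 µm pore inserts in basal medium with 1% FCS, ±1 µM compound; the lower chamber held growth-factor medium. After 4 h, cells were fixed, the upper side was swabbed, and membranes were DAPI-stained. Nuclei were counted in five fields per insert. Five repeats; results are the percent change from growth-factor-only controls.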

HT-29 = assay: Antiproliferative activity against human HT-29 cells after 72 hrs by MTT assay; type: functional, cell-based; details: HT-29, 72 h
[7] = target: Tyrosine-protein kinase ABL1 (Homo sapiens, UniProt P00519); assay: Inhibition of Abl (unknown origin)
[8] = Antiproliferative activity against mouse BNL 1ME A.7R.1 cells after 72 hrs by MTT assay; type: functional, cell-based
HUVEC [9] = assay: Antiangiogenic activity in HUVEC assessed as decrease in dimensional parameters at 0.1 uM after 18 hrs; details: Homo sapiens
HUVEC [10] = assay: Antiproliferative activity against HUVEC after 72 hrs by MTT assay; type: cell-based; details: Homo sapiens
HUVEC [11] = assay: Antiangiogenic activity in HUVEC assessed as effect on number of cell meshwork at 0.1 uM after 18 hrs; details: Homo sapiens
Mus musculus [12] = assay: Inhibition of FGF2-induced neovascularization in C57/BL6 mouse assessed as reduction in hemoglobin concentration in matrigel plug at 1 uM, sc measured after 7 days; type: functional, organism-based
Procedure, shortened: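 Three-month-old C57/BL6 mice under isoflurane received 0.5 mL Matrigel GFR subcutaneously into the flank. The gel contained heparin (12 U.I.), ±FGF-2 200 ng/plug and 1 µM compound. After 7 days, plugs were removed and steeped overnight at 4 °C in 0.1% Brij-35/PBS. Hemoglobin was measured with Drabkin's reagent at 540 nm.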

Mus musculus [13] = assay: Antitumor activity against mouse BNL 1ME A.7R.1 cells allografted in Balb/c mouse assessed as tumor growth inhibition at 50 mg/kg, ip daily measured after 7 days; type: functional, organism-based; set-up: dose 50 mg/kg
Procedure, shortened: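 Male Balb/c mice, 10 weeks old, received 10⁷ BNL 1ME A.7R.1 cells in PBS subcutaneously in the dorsal region. From day 7, mice were dosed daily ip with 50 mg/kg in 0.9% NaCl with 5% PEG 400 and 0.5% Tween 80, or vehicle. Tumors were measured daily for 7 days by caliper (V = AB²/2). Mean ± SEM, five animals per group.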

HUVEC [14] = assay: Antiangiogenic activity in HUVEC assessed as disruption of tube-like structures at 0.1 uM after 18 hrs by phase contrast microscopy; details: Homo sapiens
HeLa = assay: Antiproliferative activity against human HeLa cells after 72 hrs by MTT assay; type: functional, cell-based
[15] = target: Fibroblast growth factor receptor 1 (Homo sapiens, UniProt P11362); assay: Inhibition of FGFR1 (unknown origin); procedure, shortened: as §1
HUVEC [16] = assay: Induction of apoptosis in HUVEC assessed as mono-/oligo-nucleosome formation at 10 uM after 24 hrs by ELISA; type: functional, cell-based; details: Homo sapiens
[17] = target: Epidermal growth factor receptor (Homo sapiens, UniProt P00533); assay: Inhibition of EGFR (unknown origin)
[18] = Toxicity in mouse BNL 1ME A.7R.1 cells allografted Balb/c mouse model assessed as body weight loss at 50 mg/kg, ip daily measured after 3 days; type: organism-based; set-up: dose 50 mg/kg, route intraperitoneal; details: in vivo, 72 h
[19] = target: T1, Platelet-derived growth factor receptor beta; assay: Inhibition of PDGFRbeta (unknown origin) at 1 uM

Chain of Tyrosine-protein kinase ABL1 (P00519 whole entry): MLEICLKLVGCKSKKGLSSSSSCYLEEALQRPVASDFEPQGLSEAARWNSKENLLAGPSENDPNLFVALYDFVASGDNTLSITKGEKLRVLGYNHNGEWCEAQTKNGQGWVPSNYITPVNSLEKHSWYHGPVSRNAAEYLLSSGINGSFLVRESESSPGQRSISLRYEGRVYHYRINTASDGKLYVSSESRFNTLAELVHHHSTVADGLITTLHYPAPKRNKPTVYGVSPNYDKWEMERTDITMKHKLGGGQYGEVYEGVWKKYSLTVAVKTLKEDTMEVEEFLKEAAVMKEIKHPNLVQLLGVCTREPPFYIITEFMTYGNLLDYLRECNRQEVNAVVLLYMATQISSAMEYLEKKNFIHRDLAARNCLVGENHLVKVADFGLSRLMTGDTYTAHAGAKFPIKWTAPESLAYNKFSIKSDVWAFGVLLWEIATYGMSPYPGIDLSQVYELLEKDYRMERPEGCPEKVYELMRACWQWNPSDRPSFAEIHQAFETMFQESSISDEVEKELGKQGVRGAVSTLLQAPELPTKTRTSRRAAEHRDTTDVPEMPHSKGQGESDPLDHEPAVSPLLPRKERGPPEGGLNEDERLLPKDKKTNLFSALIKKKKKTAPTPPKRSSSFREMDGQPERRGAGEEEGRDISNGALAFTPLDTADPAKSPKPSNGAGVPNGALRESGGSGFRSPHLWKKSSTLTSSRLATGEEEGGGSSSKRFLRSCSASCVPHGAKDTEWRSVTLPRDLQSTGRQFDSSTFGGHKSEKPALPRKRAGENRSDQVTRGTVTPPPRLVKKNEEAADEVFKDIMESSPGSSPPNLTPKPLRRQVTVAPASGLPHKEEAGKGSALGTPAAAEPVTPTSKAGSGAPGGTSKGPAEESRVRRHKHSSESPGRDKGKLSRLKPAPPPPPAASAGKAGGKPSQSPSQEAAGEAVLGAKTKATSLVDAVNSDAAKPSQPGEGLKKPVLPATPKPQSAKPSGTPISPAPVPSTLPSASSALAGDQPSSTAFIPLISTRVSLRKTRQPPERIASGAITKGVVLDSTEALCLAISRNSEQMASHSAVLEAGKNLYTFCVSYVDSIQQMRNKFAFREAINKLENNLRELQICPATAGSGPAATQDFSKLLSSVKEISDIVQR
Chain of Fibroblast growth factor receptor 1 (P11362 whole entry): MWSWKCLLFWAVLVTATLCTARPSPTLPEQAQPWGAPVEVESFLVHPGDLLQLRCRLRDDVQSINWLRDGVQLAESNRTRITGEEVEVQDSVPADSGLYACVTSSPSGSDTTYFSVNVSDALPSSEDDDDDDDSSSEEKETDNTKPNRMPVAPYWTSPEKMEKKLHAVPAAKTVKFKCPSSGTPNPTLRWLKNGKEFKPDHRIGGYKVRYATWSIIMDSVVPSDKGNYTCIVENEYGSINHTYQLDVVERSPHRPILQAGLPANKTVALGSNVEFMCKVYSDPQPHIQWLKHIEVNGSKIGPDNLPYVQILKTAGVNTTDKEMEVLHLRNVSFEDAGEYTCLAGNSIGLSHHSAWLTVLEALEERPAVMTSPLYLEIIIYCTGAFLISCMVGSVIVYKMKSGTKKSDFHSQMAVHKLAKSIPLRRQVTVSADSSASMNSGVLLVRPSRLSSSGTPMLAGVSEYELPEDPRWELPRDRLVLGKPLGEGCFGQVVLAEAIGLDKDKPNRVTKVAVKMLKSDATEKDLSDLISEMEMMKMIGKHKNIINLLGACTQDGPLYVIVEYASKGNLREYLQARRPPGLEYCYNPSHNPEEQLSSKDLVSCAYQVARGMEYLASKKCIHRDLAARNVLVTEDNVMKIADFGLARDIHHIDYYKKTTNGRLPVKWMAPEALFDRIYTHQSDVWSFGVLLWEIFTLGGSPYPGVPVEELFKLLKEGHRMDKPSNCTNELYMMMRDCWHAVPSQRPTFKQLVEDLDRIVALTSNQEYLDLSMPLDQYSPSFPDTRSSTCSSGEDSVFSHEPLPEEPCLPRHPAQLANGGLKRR
Chain of Proto-oncogene tyrosine-protein kinase Src (P12931 2-536 limits assumed): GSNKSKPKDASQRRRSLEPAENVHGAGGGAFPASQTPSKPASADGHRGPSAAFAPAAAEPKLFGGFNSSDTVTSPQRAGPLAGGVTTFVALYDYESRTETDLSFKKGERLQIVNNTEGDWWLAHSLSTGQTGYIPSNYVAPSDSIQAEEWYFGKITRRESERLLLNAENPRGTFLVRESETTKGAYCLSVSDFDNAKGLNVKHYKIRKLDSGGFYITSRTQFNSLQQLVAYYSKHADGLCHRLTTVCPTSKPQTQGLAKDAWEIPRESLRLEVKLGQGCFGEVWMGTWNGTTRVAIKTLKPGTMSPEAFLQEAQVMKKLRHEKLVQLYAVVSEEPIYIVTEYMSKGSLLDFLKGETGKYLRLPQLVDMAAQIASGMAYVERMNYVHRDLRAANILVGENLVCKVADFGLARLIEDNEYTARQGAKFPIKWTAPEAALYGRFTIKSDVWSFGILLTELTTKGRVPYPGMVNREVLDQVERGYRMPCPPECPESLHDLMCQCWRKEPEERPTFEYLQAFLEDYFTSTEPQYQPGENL
T1 sequence (P09619 whole entry): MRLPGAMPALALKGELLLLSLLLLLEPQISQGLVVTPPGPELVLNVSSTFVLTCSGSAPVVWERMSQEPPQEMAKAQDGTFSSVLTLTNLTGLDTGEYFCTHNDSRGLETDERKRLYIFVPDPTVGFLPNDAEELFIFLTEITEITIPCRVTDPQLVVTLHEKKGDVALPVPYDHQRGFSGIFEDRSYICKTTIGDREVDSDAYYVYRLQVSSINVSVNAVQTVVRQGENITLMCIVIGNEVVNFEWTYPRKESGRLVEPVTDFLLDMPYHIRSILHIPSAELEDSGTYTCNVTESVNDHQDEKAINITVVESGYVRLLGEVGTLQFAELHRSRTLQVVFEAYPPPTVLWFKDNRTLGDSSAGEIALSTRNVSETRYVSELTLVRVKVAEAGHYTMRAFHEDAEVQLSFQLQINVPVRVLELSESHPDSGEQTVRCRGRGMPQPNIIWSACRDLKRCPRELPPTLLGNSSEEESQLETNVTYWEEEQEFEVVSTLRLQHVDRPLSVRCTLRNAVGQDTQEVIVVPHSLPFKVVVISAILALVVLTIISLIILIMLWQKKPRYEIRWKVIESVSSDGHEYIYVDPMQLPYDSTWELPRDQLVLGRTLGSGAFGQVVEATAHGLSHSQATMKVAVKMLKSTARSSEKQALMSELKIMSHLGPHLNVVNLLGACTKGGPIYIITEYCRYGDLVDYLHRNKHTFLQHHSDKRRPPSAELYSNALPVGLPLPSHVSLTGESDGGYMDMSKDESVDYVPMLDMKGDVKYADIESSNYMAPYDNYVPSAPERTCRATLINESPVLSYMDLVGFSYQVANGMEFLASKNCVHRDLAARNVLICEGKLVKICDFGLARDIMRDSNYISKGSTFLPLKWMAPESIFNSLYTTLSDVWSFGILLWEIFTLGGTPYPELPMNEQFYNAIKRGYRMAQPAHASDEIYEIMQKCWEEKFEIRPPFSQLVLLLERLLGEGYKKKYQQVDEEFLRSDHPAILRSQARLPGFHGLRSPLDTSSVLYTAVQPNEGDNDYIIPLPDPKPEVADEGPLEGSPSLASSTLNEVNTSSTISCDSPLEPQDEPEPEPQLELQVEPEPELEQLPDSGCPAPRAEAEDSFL
Chain of Vascular endothelial growth factor receptor 2 (Homo sapiens) (P35968 whole entry): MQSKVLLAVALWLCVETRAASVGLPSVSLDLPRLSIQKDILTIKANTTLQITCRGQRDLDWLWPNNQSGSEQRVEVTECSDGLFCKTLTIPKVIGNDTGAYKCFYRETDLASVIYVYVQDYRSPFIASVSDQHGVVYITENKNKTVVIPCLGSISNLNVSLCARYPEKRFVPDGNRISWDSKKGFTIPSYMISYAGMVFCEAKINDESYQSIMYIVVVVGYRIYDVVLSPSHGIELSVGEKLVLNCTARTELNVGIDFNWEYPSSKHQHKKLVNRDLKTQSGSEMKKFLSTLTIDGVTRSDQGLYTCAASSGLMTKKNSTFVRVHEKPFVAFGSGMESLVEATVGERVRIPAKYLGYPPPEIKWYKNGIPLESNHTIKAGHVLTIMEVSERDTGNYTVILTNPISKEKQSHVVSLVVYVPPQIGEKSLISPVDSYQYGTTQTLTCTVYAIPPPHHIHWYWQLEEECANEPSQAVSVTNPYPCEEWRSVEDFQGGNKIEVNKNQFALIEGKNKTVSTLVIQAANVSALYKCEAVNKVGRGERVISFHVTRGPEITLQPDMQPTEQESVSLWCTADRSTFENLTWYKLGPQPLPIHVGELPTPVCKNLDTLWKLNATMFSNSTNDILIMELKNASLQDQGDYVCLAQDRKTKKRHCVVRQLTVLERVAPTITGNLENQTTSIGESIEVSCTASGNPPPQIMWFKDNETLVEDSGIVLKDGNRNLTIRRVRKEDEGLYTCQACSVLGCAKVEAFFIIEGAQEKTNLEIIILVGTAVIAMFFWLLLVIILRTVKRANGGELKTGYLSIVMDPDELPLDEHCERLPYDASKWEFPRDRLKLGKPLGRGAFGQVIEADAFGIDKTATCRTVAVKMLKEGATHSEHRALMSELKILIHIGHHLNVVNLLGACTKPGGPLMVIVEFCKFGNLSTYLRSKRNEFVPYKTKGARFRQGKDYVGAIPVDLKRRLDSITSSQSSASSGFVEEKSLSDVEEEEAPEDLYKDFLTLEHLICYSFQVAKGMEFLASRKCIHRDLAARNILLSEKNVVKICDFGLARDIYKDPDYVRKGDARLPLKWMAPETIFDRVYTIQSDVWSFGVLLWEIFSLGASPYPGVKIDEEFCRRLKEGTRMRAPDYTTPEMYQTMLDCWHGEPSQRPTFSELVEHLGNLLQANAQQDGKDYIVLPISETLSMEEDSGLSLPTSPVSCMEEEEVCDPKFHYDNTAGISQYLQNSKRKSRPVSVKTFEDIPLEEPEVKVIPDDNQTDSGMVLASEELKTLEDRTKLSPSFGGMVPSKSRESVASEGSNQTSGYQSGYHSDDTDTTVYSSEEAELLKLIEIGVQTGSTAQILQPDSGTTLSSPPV

SMILES: Brc1cccc(Nc2ncnc3c2ccc2ccccc23)c1
- IC50 (NIH3T3): > 10 µM
- IC50 (A-431): > 10 µM

SMILES: Cc1ccnc(Nc2ncnc3cc4c(cc23)OCO4)c1
- IC50 (NIH3T3): > 10 µM
- IC50 (A-431): > 10 µM

SMILES: Cn1c(=O)n(C)c2cc3c(Nc4cccc(Br)c4)ncnc3cc21
- IC50 (NIH3T3): > 10 µM
- IC50 (A-431): > 10 µM

SMILES: Cl.c1ccc(-c2cccc(Nc3ncnc4cc5c(cc34)OCCO5)c2)cc1
- IC50 [1]: 0.74 µM
- IC50 (NIH3T3): 0.6 µM
- inhibition [2]: 50%
- IC50 [3]: 0.1 µM
- IC50 [4]: 0.642 µM
- Activity (HUVEC [5]): Toxic
- inhibition (HUVEC [6]): Active
- IC50 (HT-29): 0.68 µM
- IC50 [7]: 0.024 µM
- IC50 [8]: 2.7 µM
- Activity (HUVEC [9]): Active
- IC50 (HUVEC [10]): 0.08 µM
- Activity (HUVEC [11]): Active
- inhibition (Mus musculus [12]): Active
- TGI (Mus musculus [13]): inactive
- Activity (HUVEC [14]): Active
- IC50 (HeLa): 0.62 µM
- IC50 [15]: 0.178 µM
- Activity (HUVEC [16]): Active

SMILES: CS(=O)(=O)Nc1cccc(Nc2ncnc3cc4c(cc23)OCCO4)c1
- IC50 (NIH3T3): > 10 µM
- IC50 (A-431): > 10 µM

SMILES: CS(=O)(=O)Nc1cccc(Nc2ncnc3cc4c(cc23)OCO4)c1
- IC50 (NIH3T3): > 10 µM
- IC50 (A-431): > 10 µM

SMILES: Cl.c1ccc(-c2cccc(Nc3ncnc4cc5c(cc34)OCCCO5)c2)cc1
- IC50 [17]: 0.027 µM
- IC50 [1]: 0.7 µM
- IC50 (NIH3T3): 0.92 µM
- inhibition [2]: 30%
- IC50 (A-431): 0.66 µM
- IC50 [4]: 0.645 µM
- Activity (HUVEC [5]): Toxic
- inhibition (HUVEC [6]): Active
- IC50 (HT-29): 0.71 µM
- IC50 [7]: 0.056 µM
- IC50 [8]: 3 µM
- IC50 (HUVEC [10]): 0.91 µM
- Activity (HUVEC [11]): Active
- inhibition (Mus musculus [12]): Active
- Activity [18]: Toxic
- Activity (HUVEC [14]): inactive
- IC50 (HeLa): 5.49 µM
- IC50 [15]: 0.063 µM
- Activity (HUVEC [16]): Active
- inhibition [19]: 40%

SMILES: Cc1cccc(Nc2ncnc3cc4c(cc23)OCO4)n1
- IC50 (NIH3T3): > 10 µM
- IC50 (A-431): > 10 µM

SMILES: FC(F)(F)c1cccc(Nc2ncnc3c2ccc2ccccc23)c1
- IC50 (NIH3T3): > 10 µM
- IC50 (A-431): > 10 µM

SMILES: COc1cc2ncnc(Nc3cccc(Br)c3)c2cc1OC
- IC50 [1]: 8.21 µM
- IC50 (NIH3T3): > 10 µM
- inhibition (HUVEC [6]): Active
- IC50 (HT-29): > 10 µM
- IC50 [8]: 9.5 µM
- IC50 (HUVEC [10]): 4.06 µM
- Activity (HUVEC [11]): Active
- inhibition (Mus musculus [12]): inactive
- Activity (HUVEC [14]): inactive
- IC50 (HeLa): > 10 µM

SMILES: C=CCOc1cc2ncnc(Nc3cccc(C(F)(F)F)c3)c2cc1OC
- IC50 (NIH3T3): > 10 µM
- IC50 (A-431): 5.95 µM

SMILES: Cc1cccc(Nc2ncnc3cc4c(cc23)OCCO4)n1
- IC50 (NIH3T3): > 10 µM
- IC50 (A-431): > 10 µM

SMILES: Cl.c1ccc(-c2cccc(Nc3ncnc4cc5c(cc34)OCO5)c2)cc1
- IC50 (NIH3T3): 0.6 µM
- IC50 [3]: 0.243 µM
- IC50 [4]: 0.032 µM
- Activity (HUVEC [5]): Non-toxic
- inhibition (HUVEC [6]): Active
- IC50 (HT-29): 0.95 µM
- IC50 [7]: 0.051 µM
- IC50 [8]: 2.8 µM
- IC50 (HUVEC [10]): 0.75 µM
- Activity (HUVEC [11]): Active
- inhibition (Mus musculus [12]): Active
- TGI (Mus musculus [13]): Active
- Activity (HUVEC [14]): inactive
- IC50 [15]: 0.063 µM
- Activity (HUVEC [16]): inactive

SMILES: C=CCOc1cc2ncnc(Nc3cccc(C)c3)c2cc1OC
- IC50 (NIH3T3): 6.6 µM
- IC50 (A-431): 8.45 µM

SMILES: C=CCOc1cc2ncnc(Nc3cccc(Br)c3)c2cc1OC
- IC50 (NIH3T3): > 10 µM
- IC50 (A-431): 4.49 µM

SMILES: Cc1ccnc(Nc2ncnc3cc4c(cc23)OCCO4)c1
- IC50 (NIH3T3): 6.6 µM
- IC50 (A-431): 5.17 µM

SMILES: Cn1c(=O)n(C)c2cc3c(Nc4cccc(C(F)(F)F)c4)ncnc3cc21
- IC50 (NIH3T3): > 10 µM
- IC50 (A-431): > 10 µM

SMILES: Cc1cccc(Nc2ncnc3cc4c(cc23)n(C)c(=O)n4C)c1
- IC50 (NIH3T3): > 10 µM
- IC50 (A-431): > 10 µM

SMILES: Cc1cccc(Nc2ncnc3c2ccc2ccccc23)c1
- IC50 (NIH3T3): > 10 µM
- IC50 (A-431): > 10 µM
